We go through 23 compounds from ChEMBL document CHEMBL2203239, “Discovery of novel 2-(3-(2-chlorophenyl)pyrazin-2-ylthio)-N-arylacetamides as potent HIV-1 inhibitors using a structure-based bioisosterism approach” (Bioorg Med Chem, 2012).

Data set [1] in a line: Selectivity index, ratio of CC50 for HIV2 ROD infected in human MT4 cells to EC50 for HIV1 3B. The format is toxicity, cell-based. Particulars: MT4 cells infected with HIV2 ROD, read-out: Ratio CC50/EC50. A digest of the protocol: (§1)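 Selectivity index calculated as CC50/EC50. Both values come from the parallel 5-day MTT assays in MT-4 cells, with mock-infected and HIV-infected wells on the same plate.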

Data set [2] can be described thus: Cytotoxicity against HIV2 ROD infected in human MT4 cells by MTT assay. The format is cell-based. Particulars: MT4 cells infected with HIV2 ROD. A digest of the protocol: (§2)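 Cytotoxicity measured in parallel on mock-infected MT-4 cells (6×10^5 cells/mL) that received culture medium instead of virus. Serial fivefold compound dilutions were run in triplicate. MTT read-out after 5 days at 540 and 690 nm, using the median OD of three wells. CC50 is the concentration that reduces OD540 of the mock-infected control by 50%.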

Data set [3] is described as follows: Selectivity index, ratio of CC50 for HIV1 3B infected in human MT4 cells to EC50 for HIV1 3B. Particulars: MT4 cells infected with HIV1 3B, read-out: Ratio CC50/EC50. The format is toxicity, cell-based. A digest of the protocol:
as §1

The nature of data set [4]: Cytotoxicity against HIV1 3B infected in human MT4 cells by MTT assay. The format is cell-based. Particulars: MT4 cells infected with HIV1 3B. A digest of the protocol: as §2
For orientation: Tetrazolium dyes change colour on reduction, which living cells bring about.

The test system of data set [5] is Human immunodeficiency virus 2. Description: Antiviral activity against HIV2 ROD infected in human MT4 cells assessed as inhibition of virus-induced cytopathic effect by MTT assay. The format is functional, organism-based. Particulars: Human immunodeficiency virus 2, ISOLATE ROD. A digest of the protocol:
(§3)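 MT-4 cells, spun 5 min at 1000 rpm and resuspended at 6×10^5 cells/mL, infected with HIV-1(IIIB) or HIV-2(ROD) at 100–300 CCID50. Compounds added at start as serial fivefold dilutions, triplicate wells. Viability read by MTT at 540 and 690 nm five days post-infection, using the median OD of three wells. EC50 is the concentration giving 50% protection against virus-induced cytopathicity.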
(Cytopathic effects are the visible damage that an infection or toxin causes in cultured cells.)

In data set [6] the test system is Human immunodeficiency virus 1. Kind of data set: Antiviral activity against HIV1 3B infected in human MT4 cells assessed as inhibition of virus-induced cytopathic effect by MTT assay. The format is functional, organism-based. Particulars: Human immunodeficiency virus 1, 3B. A digest of the protocol:
as §3

For data set [7], the target named is Human immunodeficiency virus type 1 reverse transcriptase (Human immunodeficiency virus 1, UniProt Q72547). Kind of data set: Inhibition of HIV1 recombinant reverse transcriptase assessed as incorporation of biotin-dUTP into […] by colorimetric analysis. Put shortly: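 Highly purified recombinant HIV-1 RT, with […] as template primer on plate-linked nucleotides. Activity measured colorimetrically as incorporation of biotin-dUTP.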

Data set [8] has as its system Human immunodeficiency virus. Description: Antiviral activity against HIV harboring reverse transcriptase K103N/Y181C mutant. Particulars: Human immunodeficiency virus 1. The format is functional, organism-based. A digest of the protocol:
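MT-4 cells (6×10^5 cells/mL) were infected with 100–300 CCID50 of virus, and mock-infected cells were run in parallel. Compounds were tested in serial fivefold dilutions in triplicate wells. After 5 days, viability was read by MTT reduction at 540 and 690 nm using the median OD of three wells. EC50 is the concentration giving 50% protection against virus-induced cytopathicity.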

The subject of data set [9] is Human immunodeficiency virus. Description: Antiviral activity against wild type HIV. The format is functional, organism-based. Particulars: Human immunodeficiency virus 1.

In general, CC50 refers to the concentration that lowers cell viability or growth by half. In general, EC50 refers to the midpoint of the concentration-response curve. In the case of `O=C(CSc1nccnc1-c1ccccc1Cl)Nc1ccccc1Cl`, the selectivity ratio in [1] was less than 1; in data set [3], 7. The CC50 is 46 µM in data set [2] and 34 µM in data set [4]. Also, the concentration giving a half-maximal response (EC50) was greater than 46 µM in data set [5] and 4.6 µM in data set [6].

For orientation: IC50 means the concentration needed to halve the response being measured. For the compound `O=C(CSc1nccnc1-c1ccccc1Cl)Nc1ccccc1[N+](=O)[O-]`, in data set [7], the IC50 was determined as 50 µM. In addition, the selectivity ratio in data set [1] was less than 1; in [3] it was 23. The CC50 in data set [2] came to 55 µM; in data set [4], 39 µM. Besides, the EC50 in data set [5] was greater than 55 µM; in data set [6] it was 1.7 µM.

For `O=C(CSc1nccnc1-c1ccccc1Cl)Nc1ccccc1F`, the selectivity ratio is less than 1 in [1] and 9 in data set [3]. The values for the half-maximal cytotoxic concentration (CC50) in [2] and in data set [4] were 91 µM and 48 µM, respectively. Also, the figures for the half-maximal effective concentration (EC50) in [5] and in data set [6] were greater than 91 µM and 5.3 µM, respectively.

Regarding `O=C(CSc1nccnc1-c1ccccc1Cl)Nc1ccccc1Br`, the values for the selectivity ratio in data set [1] and in data set [3] were less than 1 and 7, respectively. Further, the values for the CC50 in data set [2] and in [4] were 41 µM and 31 µM, respectively. Further, the values for the EC50 in data set [5] and in [6] were greater than 41 µM and 4.2 µM, respectively.

For the compound `O=C(CSc1nccnc1-c1ccccc1Cl)N1CCCc2ccccc21`, the selectivity ratio in data set [1] and in data set [3] was less than 1 each time. Also, the cytotoxic concentration (CC50) in data set [2] came out at 34 µM; in [4], 33 µM. The figures for the EC50 in data set [5] and in data set [6] were greater than 34 µM and greater than 33 µM, respectively.

On to `CC(C)Nc1cccnc1N1CCN(C(=O)c2cc3cc(NS(C)(=O)=O)ccc3[nH]2)CC1` [DELAVIRDINE], for which the half-maximal cytotoxic concentration (CC50) in [2] and in data set [4] was greater than 36 µM in each case. In data set [3], the selectivity ratio is greater than 1100.

On to `Cc1ccc2sc(NC(=O)CSc3nccnc3-c3ccccc3Cl)nc2c1`, for which the selectivity ratio in data set [1] and in data set [3] was less than 1 throughout. For the same compound, the half-maximal cytotoxic concentration (CC50) was 30 µM in data set [2] and 32 µM in data set [4]. For the same compound, the EC50 is greater than 30 µM in data set [5] and greater than 32 µM in data set [6].

In the case of `Cc1ccc(NC(=O)CSc2nccnc2-c2ccccc2Cl)c([N+](=O)[O-])c1`, the selectivity ratio is less than 1 in [1] and 19 in data set [3]. The cytotoxic concentration (CC50) in data set [2] turned out to be 148 µM; in data set [4], 54 µM. The EC50 in data set [5] is greater than 148 µM; in data set [6], 2.9 µM.

`Cc1ccnc2c1NC(=O)c1cccnc1N2C1CC1` [NEVIRAPINE]: the CC50 in data set [2] and in data set [4] was greater than 15 µM in each case.

Turning to `O=C(CSc1nccnc1-c1ccccc1Cl)Nc1cccnc1Cl`, the selectivity ratio in data set [1] is less than 1; in [3] it was 64. Besides, the half-maximal cytotoxic concentration (CC50) is 166 µM in data set [2] and 152 µM in data set [4]. In addition, the half-maximal effective concentration (EC50) is greater than 166 µM in data set [5] and 2.3 µM in data set [6].

Consider `O=C(CSc1nccnc1-c1ccccc1Cl)Nc1ccccc1`, for which the selectivity ratio in data set [1] and in [3] was less than 1 throughout. Moreover, the half-maximal cytotoxic concentration (CC50) in data set [2] is 33 µM; in [4], 35 µM. Moreover, the EC50 in data set [5] was greater than 33 µM; in data set [6], greater than 35 µM.

Turning to `Nc1ccn([C@H]2CC[C@@H](CO)O2)c(=O)n1` [ZALCITABINE], the selectivity ratio was greater than 74 in data set [1] and greater than 93 in data set [3]. Besides, the half-maximal cytotoxic concentration (CC50) in data set [2] and in data set [4] was greater than 95 µM in each case.

Consider `COC(=O)c1ccc(NC(=O)CSc2nccnc2-c2ccccc2Cl)c(Br)c1`, for which the selectivity ratio in data set [1] is less than 1; in data set [3] it was 25. The CC50 in data set [2] was determined as 108 µM; in [4] it was 95 µM. For the same compound, the EC50 in data set [5] is greater than 108 µM; in data set [6], 3.7 µM.

`O=C(CSc1nccnc1-c1ccccc1Cl)Nc1ccc(Cl)cc1Cl`: the selectivity ratio in data set [1] was less than 1; in data set [3] it was 6. Further, the results for the cytotoxic concentration (CC50) in [2] and in [4] were 34 µM and 29 µM, respectively. Further, the concentration for a half-maximal effect (EC50) in data set [5] is greater than 34 µM; in data set [6], 5.2 µM.

For the compound `Cc1ccc(NC(=O)CSc2nccnc2-c2ccccc2Cl)c(Br)c1`, the selectivity ratio was less than 1 in data set [1] and 9 in [3]. The CC50 in data set [2] worked out at 35 µM; in data set [4], 31 µM. The results for the concentration giving a half-maximal response (EC50) in [5] and in data set [6] were greater than 35 µM and 4.3 µM, respectively.

With `NS(=O)(=O)c1ccc(NC(=O)CSc2nnc(Br)n2-c2ccc(C3CC3)c3ccccc23)c(Cl)c1`, the EC50 in data set [8] was determined as 0.23 µM; in data set [9], 0.14 µM.

Regarding `CCOC(=O)c1ccc(NC(=O)CSc2nccnc2-c2ccccc2Cl)c(Br)c1`, the selectivity ratio in data set [1] was less than 1; in data set [3], 5. Besides, the half-maximal cytotoxic concentration (CC50) in data set [2] amounted to 62 µM; in data set [4], 45 µM. The figures for the concentration for a half-maximal effect (EC50) in data set [5] and in [6] were greater than 62 µM and 9 µM, respectively.

For `Cc1cn([C@H]2C[C@H](N=[N+]=[N-])[C@@H](CO)O2)c(=O)[nH]c1=O` [ZIDOVUDINE], the selectivity ratio stood at 56900 in [1] and 12200 in data set [3]. Besides, the CC50 in [2] and in data set [4] was 249 µM throughout. For the same compound, the 50% effective concentration (EC50) in data set [6] was 0.021 µM.

On to `CC(=O)c1ccc(NC(=O)CSc2nccnc2-c2ccccc2Cl)c(Br)c1`, for which the selectivity ratio in data set [1] is less than 1; in [3] it was 12. The CC50 in [2] turned out to be 31 µM; in data set [4] it was 30 µM. Further, the concentration for a half-maximal effect (EC50) is greater than 31 µM in data set [5] and 2.5 µM in data set [6].

For the compound `COC(=O)c1sccc1NC(=O)CSc1nccnc1-c1ccccc1Cl`, the selectivity ratio in [1] and in data set [3] was less than 1 in each case. For the same compound, the cytotoxic concentration (CC50) in data set [2] was 48 µM; in [4], 68 µM. For the same compound, the results for the concentration for a half-maximal effect (EC50) in data set [5] and in data set [6] were greater than 48 µM and greater than 68 µM, respectively.

Regarding `O=C(CSc1nccnc1-c1ccccc1Cl)N1CCc2ccccc2C1`, the selectivity ratio in [1] is less than 1; in data set [3], 8. The CC50 in [2] is 50 µM; in data set [4], 33 µM. For the same compound, the EC50 in data set [5] is greater than 50 µM; in data set [6], 4.1 µM.

In the case of `O=C(CSc1nccnc1-c1ccccc1Cl)Nc1ccc(Cl)cc1Br`, the selectivity ratio is less than 1 in data set [1] and 5 in data set [3]. In addition, the CC50 in data set [2] was 29 µM; in data set [4], 26 µM. Besides, the results for the concentration giving a half-maximal response (EC50) in data set [5] and in [6] were greater than 29 µM and 5.1 µM, respectively.

Take `O=C1Nc2ccc(Cl)cc2[C@@](C#CC2CC2)(C(F)(F)F)O1` [EFAVIRENZ]: the CC50 in data set [2] and in [4] was greater than 6.3 µM each time.
